Data set [1] deals with Mycobacterium tuberculosis. As to the kind of experiment: Antimicrobial activity against autoluminescent Mycobacterium tuberculosis H37Ra assessed as test compound concentration causing ratio of drug treated RLU/untreated RLU less than 10% measured every day up to 6 days by luminometric method. To be noted: 144 h. The class given is functional. A digest of the protocol:
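Autoluminescent marker-free H37Ra (UAIRa) grown in 7H9 with OADC and 0.05% Tween 80 until RLU exceeded 5 million/mL, then diluted to 10,000-50,000 RLU/mL in 7H9 without Tween 80. Compounds tested as 2-fold dilutions from 100 to 0.625 µg/mL, with DMSO 2% and rifampicin 1 µg/mL controls. RLU read daily to day 6. MIC is the lowest concentration giving RLU drug/DMSO below 10%.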

A short description of data set [2]: Toxicity in Balb/c mouse infected with Mycobacterium tuberculosis H37Ra assessed as mouse death at 300 mg/kg administered daily via gavage for 5 days. The data set is classed as organism-based. The note with it: in vivo, po, 120 h. In outline:
(§1)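 Female BALB/c mice aged 4-5 weeks infected by tail vein with autoluminescent H37Ra, four per group. Gavage daily from day 0 to day 5 in 0.5% CMC-Na vehicle. Deaths recorded over the 6-day treatment period and reported as percent survival.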

Data set [3] deals with Mycobacterium tuberculosis. As to the kind of experiment: Antimicrobial activity against autoluminescent Mycobacterium tuberculosis H37Ra infected in BALB/c mouse assessed as reduction in bacterial burden in lung at 100 to 300 mg/kg administered daily via gavage for 5 days and measured on day 6 by luminometric method. The class given is functional. A digest of the protocol: (§2)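 Mice grouped by similar RLU, four per group. Dosed by gavage daily from day 0 to day 5 in 0.5% CMC-Na, with vehicle, RIF 10 mg/kg and PZA 150 mg/kg controls. Lung or spleen burden read as log10 RLU, mean ± SD.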

In data set [4] the test system is Mycobacterium tuberculosis. Description: Synergistic antimicrobial activity against autoluminescent Mycobacterium tuberculosis H37Ra assessed as test compound concentration causing ratio of drug treated RLU/untreated RLU less than 10% by measuring FICI at 0.0625 to 2 times MIC after 7 days in presence of sulfamethoxazole by luminometric method. The class given is functional. In outline: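 Exponential-phase UAIRa in 7H9 without Tween 80 at 10,000-50,000 RLU/mL. Compound at 2-fold dilutions from 2×MIC to MIC/16, each combined with sulfamethoxazole at 16, 8, 4 or 2 µg/mL, with a 2% DMSO control. RLU read after 7 days at 37 °C. MIC taken as RLU drug/DMSO below 10%. FICI is the sum of MIC in combination over MIC alone for each drug.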

A short description of data set [5]: Toxicity in Balb/c mouse infected with Mycobacterium tuberculosis H37Ra assessed as mouse death at 100 mg/kg administered daily via gavage for 5 days. To be noted: in vivo, po, 120 h. The class given is organism-based. A digest of the protocol:
as §1

The test system of data set [6] is Mycobacterium tuberculosis. Description: Antimicrobial activity against autoluminescent Mycobacterium tuberculosis H37Ra infected in BALB/c mouse assessed as reduction in bacterial burden in spleen at 100 to 300 mg/kg administered daily via gavage for 5 days and measured on day 6 by luminometric method. The class given is functional. In outline: as §2
The test system of data set [7] is Mycobacterium tuberculosis. Description: Antimicrobial activity against autoluminescent Mycobacterium tuberculosis H37Ra infected in BALB/c mouse assessed as reduction in bacterial burden in spleen at 200 mg/kg administered daily via gavage for 5 days and measured on day 6 by luminometric method. The class given is functional, organism-based. A digest of the protocol:
as §2

The test system of data set [8] is Mycobacterium tuberculosis. Description: Antimicrobial activity against autoluminescent Mycobacterium tuberculosis H37Ra infected in BALB/c mouse assessed as reduction in bacterial burden in lung at 200 mg/kg administered daily via gavage for 5 days and measured on day 6 by luminometric method. The class given is functional, organism-based. A digest of the protocol: as §2

A short description of data set [9]: Toxicity in Balb/c mouse infected with Mycobacterium tuberculosis H37Ra assessed as mouse death at 200 mg/kg administered daily via gavage for 5 days. To be noted: in vivo, po, 120 h. The data set is classed as organism-based. In outline: as §1
Data set [10] deals with Mycobacterium tuberculosis. Description: Antimicrobial activity against autoluminescent Mycobacterium tuberculosis H37Ra infected in BALB/c mouse assessed as reduction in bacterial burden in spleen at 300 mg/kg administered daily via gavage for 5 days and measured on day 6 by luminometric method. The data set is classed as functional, organism-based. In outline: as §2
For data set [11], the system named is Mycobacterium tuberculosis. Description: Antimicrobial activity against autoluminescent Mycobacterium tuberculosis H37Ra infected in BALB/c mouse assessed as reduction in bacterial burden in lung at 300 mg/kg administered daily via gavage for 5 days and measured on day 6 by luminometric method. The class given is functional. In outline:
as §2

Active and inactive are the calls of the source. The rule behind the calls is not given here. A value given as a limit tells only on which side of the number the result lay.

`Cc1cc(Nc2ncc(Cl)c(NCc3ccccc3)n2)c(OC(C)C)cc1C1CCNCC1`: in data set [1], the MIC – broadly, the lowest concentration found to suppress growth – came out at 10 µM.
On the same count and under the same terms, under `CC(C)S(=O)(=O)c1ccccc1Nc1nc(Nc2ccccc2C#N)ncc1Cl` stands greater than 200 µM.
As for `Cc1cc(Nc2ncc(Cl)c(Nc3cccc4ccccc34)n2)c(OC(C)C)cc1C1CCNCC1`, the Activity entry in [2] is given as “Non-Toxic”; in [3], 2 log10RLU; in data set [5], “Non-Toxic”; in [6], 0.5 log10RLU. Moreover, the “fractional inhibitory concentration index (FICI)” value in data set [4] is reported as 0.74. For the same molecule, the MIC in data set [1] turned out to be 5 µM.
As to `CC(C)S(=O)(=O)c1ccccc1Nc1nc(Nc2ccccc2OCCCN2CCOCC2)ncc1Cl`, in [1], the MIC is greater than 150 µM.
Same read-out and setting: as for `Cc1cc(Nc2ncc(Cl)c(N[C@H](C)c3ccccc3)n2)c(OC(C)C)cc1C1CCNCC1`, the figure is 10 µM; as for `CC(C)S(=O)(=O)c1ccccc1Nc1nc(Nc2ccc(C#N)c(F)c2)ncc1Cl`, greater than 200 µM.
Take `COc1ccc(Nc2ncc(Cl)c(Nc3ccccc3S(=O)(=O)C(C)C)n2)cc1`: in [1], the MIC was greater than 200 µM.
As for `Cc1cc(Nc2ncc(Cl)c(Nc3ccccc3O)n2)c(OC(C)C)cc1C1CCNCC1`, in [1], the MIC was no more than 10 µM.
In the case of `Cc1cc(Nc2ncc(Cl)c(NCCc3ccccc3)n2)c(OC(C)C)cc1C1CCNCC1`, the result in [7] and in [8] was Active. Also, the Activity result in [2] and in data set [9] was “Non-Toxic” each time. For the same molecule, the “fractional inhibitory concentration index (FICI)” value in [4] was found to be 0.74. Further, the MIC in data set [1] came out at 5 µM.
Consider `Cc1cc(Nc2ncc(Cl)c(Nc3ccccc3S(=O)(=O)C(C)C)n2)c(OC(C)C)cc1N1CCOCC1`, for which the MIC in data set [1] was greater than 150 µM.
`Cc1cc(Nc2ncc(Cl)c(Nc3ccc4ccccc4c3)n2)c(OC(C)C)cc1C1CCNCC1`: the minimal inhibitory concentration (MIC) in [1] was 10 µM.
As for `Cc1cc(Cc2ncc(Cl)c(NCCc3ccc(O)cc3)n2)c(OC(C)C)cc1C1CCNCC1`, the MIC in [1] was 10 µM.
With `Cc1cc(Nc2ncc(Cl)c(Nc3ccc(O)cc3)n2)c(OC(C)C)cc1C1CCNCC1`, in data set [1], the MIC came out at 10 µM.
On to `CC(C)S(=O)(=O)c1ccccc1Nc1nc(Nc2ccccc2O)ncc1Cl`, for which the MIC in data set [1] was greater than 200 µM.
As for `Cc1cc(Nc2ncc(Cl)c(Nc3cccc(-c4ccccc4)c3)n2)c(OC(C)C)cc1C1CCNCC1`, the MIC in data set [1] amounted to 19 µM.
In the case of `Cc1cc(NS(=O)(=O)c2ccc(N)cc2)no1` [SULFAMETHOXAZOLE], the MIC in [1] was found to be 67 µM.
Still for that read-out and setting: as for `Cc1cc(Nc2ncc(Cl)c(Nc3cc(C(F)(F)F)cc(C(F)(F)F)c3)n2)c(OC(C)C)cc1C1CCNCC1`, the figure is 17 µM; as for `Cc1cc(Nc2ncc(Cl)c(NC3CCCCC3)n2)c(OC(C)C)cc1C1CCNCC1`, 11 µM; as for `COc1ccc(Nc2nc(Nc3cc(C)c(C4CCNCC4)cc3OC(C)C)ncc2Cl)cc1Br`, 9 µM.
As to `CC(C)S(=O)(=O)c1ccccc1Nc1nc(Nc2ccc(Cl)cc2)ncc1Cl`, the MIC in data set [1] is greater than 200 µM.
Take `COc1ccc(-c2cc(Nc3nc(Nc4cc(C)c(C5CCNCC5)cc4OC(C)C)ncc3Cl)ccc2OC)cc1`: the MIC in data set [1] was determined as 17 µM.
Same read-out and setting: under `CC(C)S(=O)(=O)c1ccccc1Nc1nc(NCCc2ccc(Br)cc2)ncc1Cl` stands greater than 150 µM; under `Cc1cc(Nc2ncc(Cl)c(Nc3ccccc3S(=O)(=O)C(C)C)n2)c(OC(C)C)cc1N1CCNCC1`, 9 µM.
For `COc1ccc(CCNc2nc(Nc3cc(C)c(C4CCNCC4)cc3OC(C)C)ncc2Cl)cc1`, the outcome in [7] and in [8] was inactive. Moreover, in data set [4], the “fractional inhibitory concentration index (FICI)” value is recorded as 1.24. Further, the MIC in [1] came to 5 µM. The Activity result in data set [9] was “Toxic”.
As for `Cc1cc(Nc2ncc(Cl)c(NCCc3cccs3)n2)c(OC(C)C)cc1C1CCNCC1`, the MIC in data set [1] came to 10 µM.
Same read-out and setting: as for `Cc1cc(Nc2ncc(Cl)c(NCCc3ccc(F)cc3)n2)c(OC(C)C)cc1C1CCNCC1`, the figure is 10 µM; as for `Cc1cc(Nc2ncc(Cl)c(NC(C)(C)Cc3ccc4ccccc4c3)n2)c(OC(C)C)cc1C1CCNCC1`, 18 µM; as for `Cc1cc(Nc2ncc(Cl)c(NC34CC5CC(CC(C5)C3)C4)n2)c(OC(C)C)cc1C1CCNCC1`, 20 µM.
Still for that read-out and setting: under `Cc1cc(Nc2ncc(Cl)c(Nc3ccc(C(N)=O)cc3)n2)c(OC(C)C)cc1C1CCNCC1` stands 20 µM.
Regarding `Cc1cc(Nc2ncc(Cl)c(Nc3ccccc3S(=O)(=O)C(C)C)n2)c(OC(C)C)cc1N1CCN(C)CC1`, the MIC in data set [1] turned out to be 18 µM.
`Cc1cc(Nc2ncc(Cl)c(N3CCCc4ccccc43)n2)c(OC(C)C)cc1C1CCNCC1`: the MIC in [1] is 20 µM.
With `Cc1cc(Nc2ncc(Cl)c(Nc3ccccc3S(=O)(=O)C(C)C)n2)c(OC(C)C)cc1C1CCNCC1` [CERITINIB], the outcome in data set [10] was inactive. Moreover, the figures for the Activity result in data set [2] and in [11] were “Toxic” and 1 log10RLU, respectively. Moreover, the “fractional inhibitory concentration index (FICI)” value in data set [4] came to 0.74. For the same molecule, in data set [1], the MIC is 9 µM.
As to `CC(C)S(=O)(=O)c1ccccc1Nc1nc(Nc2ccc(C(N)=O)cc2)ncc1Cl`, in data set [1], the minimum inhibitory concentration (MIC) was greater than 200 µM.

The record behind these values is ChEMBL document CHEMBL4330070, “Design and synthesis of novel pyrimidine derivatives as potent antitubercular agents” (Eur J Med Chem, 2019).
